ChEMBL document CHEMBL4513216, “Probing the Open Global Health Chemical Diversity Library for Multistage-Active Starting Points for Next-Generation Antimalarials” (ACS Infect Dis, 2020)

Assay: Toxicity liver stage against HepG2, at 10uM
Assay type: cell-based
Design: test concentration 10 uM, cell line HepG2-A16-CD81EGFP
Conditions: human, HepG2-A16-CD81EGFP cells; read-out: INHIBITION
In short: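 Uninfected HepG2-A16-CD81EGFP cells, 3 × 10^3 per well, 1536-well, plated on prespotted compound at 10 μM final, parasite-free screening media added to match infected plates; puromycin 10 μM positive, DMSO 0.5% negative; run in parallel with 48 h PbLuc assay at 37 °C, 5% CO2; viability by CellTiter-Glo luminescence, normalized to controls.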

Question: With `CC(C)NC(=O)NC[C@H]1OC[C@@H](NCc2ccc(F)cc2)[C@@H]1O` as the molecule, how does the cytotoxicity at 10 µM read?
Answer: The cytotoxicity at 10 µM was 2.07%.

Question: Which cytotoxicity at 10 µM does the source give for `COC(=O)c1cccc(C(=O)N2CCN(c3cc(C)ccc3C)CC2)n1` here?
Answer: Its cytotoxicity at 10 µM is 7.8%.

Question: Which cytotoxicity at 10 µM does the source give for `Cc1nnc(SC2CCc3ccccc3NC2=O)o1` (stereo unspecified) here?
Answer: The cytotoxicity at 10 µM was 1.35%.

Question: With `COc1ccc(CCNC(=O)NC2CC(=O)N(c3ccccc3)C2)cc1` (stereo unspecified) as the molecule, how does the cytotoxicity at 10 µM read?
Answer: Its cytotoxicity at 10 µM is -48%.

Question: With `CCNC(=O)N1CC(c2nc(Cc3ccccc3)no2)C1` as the molecule, how does the cytotoxicity at 10 µM read?
Answer: Its cytotoxicity at 10 µM is -2.98%.

Question: With `COc1cc(N2CCC3(CC2)CC(N2CCOCC2)CO3)ncn1` (stereo unspecified) as the molecule, how does the cytotoxicity at 10 µM read?
Answer: Its cytotoxicity at 10 µM is 3.44%.

Question: With `CN(C)CC(=O)N1Cc2cc(-c3cc[nH]n3)ccc2C1c1cnco1` (stereo unspecified) as the molecule, how does the cytotoxicity at 10 µM read?
Answer: The cytotoxicity at 10 µM was 21.4%.

Question: Which cytotoxicity at 10 µM does the source give for `O=C1CCCN1Cc1ncn2c1CN(C(=O)NC1CCCCC1)CCC2` here?
Answer: The cytotoxicity at 10 µM was -150%.

Question: Which cytotoxicity at 10 µM does the source give for `COc1ccccc1C1CC(=O)Nc2c1c(=O)[nH]n2C(C)C` (stereo unspecified) here?
Answer: Its cytotoxicity at 10 µM is -4.08%.

Question: For `Cc1ccc(-c2snnc2C(=O)NCCCO)cc1`, which cytotoxicity at 10 µM is on record?
Answer: Its cytotoxicity at 10 µM is 6.67%.

Question: For `O=C(COCc1nc(-c2ccncc2)no1)N1CCCCC1`, which cytotoxicity at 10 µM is on record?
Answer: Its cytotoxicity at 10 µM is 5.4%.

Question: For `O=C(NCC1(O)COCCN(Cc2cccc(O)c2)C1)c1cscn1` (stereo unspecified), which cytotoxicity at 10 µM is on record?
Answer: The cytotoxicity at 10 µM was -2.28%.

Question: For `O=C(O)c1cncc(Cc2cccc(F)c2)c1`, which cytotoxicity at 10 µM is on record?
Answer: Its cytotoxicity at 10 µM is 5.31%.

Question: Which cytotoxicity at 10 µM does the source give for `CCCS(=O)(=O)C(C)C(=O)Nc1ccc2oc(C3CC3)nc2c1` (stereo unspecified) here?
Answer: The cytotoxicity at 10 µM was 5.3%.

Question: Which cytotoxicity at 10 µM does the source give for `O=C1CC2(CCSC2)C(=O)N1Cc1coc(-c2ccc(F)cc2)n1` (stereo unspecified) here?
Answer: Its cytotoxicity at 10 µM is 6.88%.

Question: Which cytotoxicity at 10 µM does the source give for `CNS(=O)(=O)c1ccc(C(=O)NCc2ccnc(OC)c2)cc1` here?
Answer: Its cytotoxicity at 10 µM is 2.86%.

Question: Which cytotoxicity at 10 µM does the source give for `Cn1c(SCc2noc(-c3ccsc3)n2)nnc1C1CCS(=O)(=O)C1` (stereo unspecified) here?
Answer: Its cytotoxicity at 10 µM is 3.39%.

Question: For `CNC(=O)c1ccc(=O)n(Cc2csc(N(C)C(C)=O)n2)c1`, which cytotoxicity at 10 µM is on record?
Answer: Its cytotoxicity at 10 µM is 0.138%.

Question: With `O=c1oc(-c2ccc(F)cc2)nn1CCc1ccncc1` as the molecule, how does the cytotoxicity at 10 µM read?
Answer: Its cytotoxicity at 10 µM is -3.57%.

Question: For `CC(=O)Nc1ccc(CNC2CCCSC2)cc1` (stereo unspecified), which cytotoxicity at 10 µM is on record?
Answer: Its cytotoxicity at 10 µM is -10.5%.

Question: Which cytotoxicity at 10 µM does the source give for `Cc1noc(C)c1CCC(=O)N1CCn2cccc2C1C` (stereo unspecified) here?
Answer: Its cytotoxicity at 10 µM is -0.376%.

Question: With `N#Cc1cccnc1NCCNC(=O)N1CCCSCC1` as the molecule, how does the cytotoxicity at 10 µM read?
Answer: Its cytotoxicity at 10 µM is -10.8%.

Question: Which cytotoxicity at 10 µM does the source give for `O=C(NCC(O)c1ccccc1Cl)c1cccc(-n2cnnn2)c1` (stereo unspecified) here?
Answer: The cytotoxicity at 10 µM was -15.6%.

Question: Which cytotoxicity at 10 µM does the source give for `COc1cccc2c1OCC(CNC(=O)Cc1cnccn1)C2` (stereo unspecified) here?
Answer: Its cytotoxicity at 10 µM is -145%.

Question: With `Cc1cn2cc(C(=O)NC3CCCN(c4ncccn4)C3)ccc2n1` (stereo unspecified) as the molecule, how does the cytotoxicity at 10 µM read?
Answer: Its cytotoxicity at 10 µM is 12.1%.

Question: For `CC(Cc1cn(CCc2nnn[nH]2)nn1)c1ccccc1` (stereo unspecified), which cytotoxicity at 10 µM is on record?
Answer: The cytotoxicity at 10 µM was 3.78%.

Question: For `Cc1nccc(N2CCC(Cc3cccc(C(=O)O)c3)CC2)n1`, which cytotoxicity at 10 µM is on record?
Answer: The cytotoxicity at 10 µM was -135%.

Question: With `CCS(=O)(=O)N[C@H]1CN(Cc2noc(COC)n2)C[C@@H]1C1CC1` as the molecule, how does the cytotoxicity at 10 µM read?
Answer: Its cytotoxicity at 10 µM is -3.22%.

Question: Which cytotoxicity at 10 µM does the source give for `O=C(c1cccc(CO)n1)N1CCOC(c2ccc(Cl)c(Cl)c2)C1` (stereo unspecified) here?
Answer: The cytotoxicity at 10 µM was -10.4%.

Question: With `O=C(CN1CC(n2cccn2)C1)NCCc1ccc(F)cc1` as the molecule, how does the cytotoxicity at 10 µM read?
Answer: The cytotoxicity at 10 µM was -14.3%.

Question: For `Cc1ccc(NC2CCN(C(=O)C(C)n3cncn3)CC2)nn1` (stereo unspecified), which cytotoxicity at 10 µM is on record?
Answer: The cytotoxicity at 10 µM was -14.2%.

Question: For `O=C(CCc1ccccc1Cl)NS(=O)(=O)c1ccc2c(c1)OCCO2`, which cytotoxicity at 10 µM is on record?
Answer: The cytotoxicity at 10 µM was -6.69%.

Question: Which cytotoxicity at 10 µM does the source give for `Cn1ncc2c(=O)[nH]c(CN3CCCC3c3ccccc3Cl)nc21` (stereo unspecified) here?
Answer: The cytotoxicity at 10 µM was -4.8%.

Question: For `Cc1ccc(C(=O)N2CCN(CC(C)O)CC2)cc1S(C)(=O)=O` (stereo unspecified), which cytotoxicity at 10 µM is on record?
Answer: The cytotoxicity at 10 µM was -2.96%.

Question: Which cytotoxicity at 10 µM does the source give for `CCc1nnc2n1CCN(C(=O)c1ccc(-c3ccco3)[nH]c1=O)C2` here?
Answer: Its cytotoxicity at 10 µM is -11.5%.

Question: For `Cc1nc(C)n(CC2CCCN(CCOc3ccc(C#N)cc3)C2)n1` (stereo unspecified), which cytotoxicity at 10 µM is on record?
Answer: The cytotoxicity at 10 µM was -1.55%.

Question: For `Fc1cccc(-n2ccc(CN3CCCC3Cn3cncn3)n2)c1` (stereo unspecified), which cytotoxicity at 10 µM is on record?
Answer: Its cytotoxicity at 10 µM is -9.43%.

Question: With `Cc1cnn(CC2CCCN2C(=O)c2n[nH]c3ccccc23)c1` (stereo unspecified) as the molecule, how does the cytotoxicity at 10 µM read?
Answer: The cytotoxicity at 10 µM was -9.93%.

Question: With `Cc1nc(C2CCCN(C(=O)c3ccc(N4CCCC4)nn3)C2)no1` (stereo unspecified) as the molecule, how does the cytotoxicity at 10 µM read?
Answer: Its cytotoxicity at 10 µM is -13.6%.

Question: With `CCOC(=O)N1CCC2(CCNC2)C1` (stereo unspecified) as the molecule, how does the cytotoxicity at 10 µM read?
Answer: The cytotoxicity at 10 µM was 2.14%.

Question: Which cytotoxicity at 10 µM does the source give for `CN1C(=O)C2(CCN(Cc3nccn3C)CC2)c2ccccc21` here?
Answer: The cytotoxicity at 10 µM was 1.49%.

Question: For `O=C1CCC2(CCCN(Cc3ccccc3F)C2)N1CC1CC1` (stereo unspecified), which cytotoxicity at 10 µM is on record?
Answer: The cytotoxicity at 10 µM was 6.06%.

Question: With `Cc1cccc(CN2C(=O)CCC23CCNCC3)n1` as the molecule, how does the cytotoxicity at 10 µM read?
Answer: Its cytotoxicity at 10 µM is 0.758%.

Question: For `CN1CCc2c(CNC(=O)c3nccn3C)cncc2C1`, which cytotoxicity at 10 µM is on record?
Answer: The cytotoxicity at 10 µM was -95.7%.

Question: With `O=C(CC1[C@H]2CN(Cc3ccncc3)C[C@@H]12)N1CCCC1` (stereo partly specified) as the molecule, how does the cytotoxicity at 10 µM read?
Answer: The cytotoxicity at 10 µM was 2.58%.

Question: With `C=Cc1cccc(CN2C[C@@H]3CC[C@H]2CN(Cc2c(C)noc2C)C3)c1` as the molecule, how does the cytotoxicity at 10 µM read?
Answer: The cytotoxicity at 10 µM was -6.58%.
